ChEMBL document CHEMBL1154945, “Decahydroisoquinoline derivatives as novel non-peptidic, potent and subtype-selective somatostatin sst(3) receptor antagonists” (Bioorg Med Chem Lett, 2010)

Assays:
[1] = target: Somatostatin receptor type 1 (Rattus norvegicus, UniProt P28646); experiment: Displacement of [125I]SRIF-14 from rat cortex membrane SST1 receptor
D(2) dopamine receptor = D(2) dopamine receptor (Homo sapiens, UniProt P14416); experiment: Binding affinity to dopamine D2 receptor
[2] = target: T1, Somatostatin receptor type 3 (Homo sapiens, UniProt P32745); experiment: Binding affinity to human SST3 receptor
T1 sequence (P32745 whole entry): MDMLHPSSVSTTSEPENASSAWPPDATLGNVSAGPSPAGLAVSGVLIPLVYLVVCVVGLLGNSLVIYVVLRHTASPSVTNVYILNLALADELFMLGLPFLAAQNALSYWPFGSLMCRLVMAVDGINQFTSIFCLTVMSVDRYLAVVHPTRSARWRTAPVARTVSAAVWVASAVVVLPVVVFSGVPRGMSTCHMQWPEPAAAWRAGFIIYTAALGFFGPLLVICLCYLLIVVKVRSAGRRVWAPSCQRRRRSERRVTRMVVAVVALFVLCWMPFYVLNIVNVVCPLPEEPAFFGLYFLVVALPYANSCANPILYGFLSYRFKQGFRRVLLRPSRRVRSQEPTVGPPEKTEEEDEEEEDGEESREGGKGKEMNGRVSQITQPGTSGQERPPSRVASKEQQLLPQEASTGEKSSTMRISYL

[3] = target: T2, Alpha-1A adrenergic receptor (Homo sapiens, UniProt P35348); experiment: Binding affinity to Alpha-1A adrenergic receptor
T2 sequence (P35348 whole entry): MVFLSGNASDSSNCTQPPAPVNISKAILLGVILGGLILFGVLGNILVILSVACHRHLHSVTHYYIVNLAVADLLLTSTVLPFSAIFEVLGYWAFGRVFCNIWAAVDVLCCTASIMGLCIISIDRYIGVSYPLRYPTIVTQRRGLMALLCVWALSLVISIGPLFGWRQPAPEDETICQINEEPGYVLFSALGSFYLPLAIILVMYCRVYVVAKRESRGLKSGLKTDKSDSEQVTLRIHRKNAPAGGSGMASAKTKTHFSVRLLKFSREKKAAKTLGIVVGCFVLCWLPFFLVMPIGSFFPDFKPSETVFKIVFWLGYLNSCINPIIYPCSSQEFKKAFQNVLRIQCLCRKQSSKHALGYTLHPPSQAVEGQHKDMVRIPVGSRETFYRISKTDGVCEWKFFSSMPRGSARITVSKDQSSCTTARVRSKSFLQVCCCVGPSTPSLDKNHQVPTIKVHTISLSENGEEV

[4] = target: Somatostatin receptor type 5 (Homo sapiens, UniProt P35346); experiment: Binding affinity to human SST5 receptor
Sequence of Somatostatin receptor type 5 (P35346 whole entry): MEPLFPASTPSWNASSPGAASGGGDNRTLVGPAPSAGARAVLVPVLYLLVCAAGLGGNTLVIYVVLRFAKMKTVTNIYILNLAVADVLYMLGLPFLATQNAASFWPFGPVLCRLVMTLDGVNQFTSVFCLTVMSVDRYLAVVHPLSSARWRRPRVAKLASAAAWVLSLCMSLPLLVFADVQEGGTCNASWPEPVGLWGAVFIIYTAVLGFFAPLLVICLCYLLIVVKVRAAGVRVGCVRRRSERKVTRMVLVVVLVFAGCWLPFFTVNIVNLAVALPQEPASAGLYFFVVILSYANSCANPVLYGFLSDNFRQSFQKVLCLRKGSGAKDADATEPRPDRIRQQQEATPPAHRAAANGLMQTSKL

[5] = target: Somatostatin receptor type 1 (Homo sapiens, UniProt P30872); experiment: Binding affinity to human SST1 receptor
Sequence of Somatostatin receptor type 1 (Homo sapiens, UniProt P30872) (P30872 whole entry): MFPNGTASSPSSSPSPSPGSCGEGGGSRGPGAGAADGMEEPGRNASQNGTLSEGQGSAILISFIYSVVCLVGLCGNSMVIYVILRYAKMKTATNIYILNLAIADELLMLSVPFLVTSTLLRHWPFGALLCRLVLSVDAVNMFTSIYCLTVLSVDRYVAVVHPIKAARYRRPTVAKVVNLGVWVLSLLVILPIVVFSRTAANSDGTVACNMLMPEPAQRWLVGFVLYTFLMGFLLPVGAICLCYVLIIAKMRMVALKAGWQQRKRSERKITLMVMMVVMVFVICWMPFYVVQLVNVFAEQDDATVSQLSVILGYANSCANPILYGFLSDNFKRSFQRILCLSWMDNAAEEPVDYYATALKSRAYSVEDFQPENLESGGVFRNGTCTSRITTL

Cytochrome P450 2D6 = Cytochrome P450 2D6 (Homo sapiens, UniProt P10635); experiment: Inhibition of CYP2D6; assay type: ADME
Sequence of Cytochrome P450 2D6 (P10635 whole entry): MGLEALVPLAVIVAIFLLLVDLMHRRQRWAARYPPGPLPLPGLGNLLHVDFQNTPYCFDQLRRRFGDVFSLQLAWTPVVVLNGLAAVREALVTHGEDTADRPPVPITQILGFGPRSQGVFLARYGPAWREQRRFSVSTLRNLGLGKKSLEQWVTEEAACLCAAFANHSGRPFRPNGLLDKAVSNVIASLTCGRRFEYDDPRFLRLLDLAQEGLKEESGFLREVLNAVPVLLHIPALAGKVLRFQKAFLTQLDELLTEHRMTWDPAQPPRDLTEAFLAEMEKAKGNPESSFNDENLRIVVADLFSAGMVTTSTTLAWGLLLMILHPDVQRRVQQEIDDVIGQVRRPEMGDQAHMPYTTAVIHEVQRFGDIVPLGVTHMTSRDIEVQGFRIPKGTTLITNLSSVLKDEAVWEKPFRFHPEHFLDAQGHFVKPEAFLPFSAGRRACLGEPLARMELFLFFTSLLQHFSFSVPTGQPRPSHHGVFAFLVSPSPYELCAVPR
Outline: (§1)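 Inhibition of the five principal human cytochrome P450 isoenzymes screened by a microplate-based, direct fluorometric assay.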

[6] = Ratio of drug level in brain to plasma in mouse at 3 mg/kg, po after 1 hr by LC-MS based method; assay type: ADME, organism-based; design: dose 3 mg/kg, route oral; conditions: brain and plasma
Outline: (§2)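 Mice and rats dosed orally at 3 mg/kg with unlabelled drug; plasma and brain sampled 1 h after dosing and analysed by LC–MS (LOQ 0.4 ng/ml plasma, 2 ng/g brain); brain/plasma ratio calculated.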

Homo sapiens [7] = species on record: Homo sapiens; experiment: Selectivity for human SST3 over human SST4
Homo sapiens [8] = species on record: Homo sapiens; experiment: Selectivity for human SST3 over human SST2
[9] = target: T3, 5-hydroxytryptamine receptor 2C (Homo sapiens, UniProt P28335); experiment: Binding affinity to 5HT2C receptor
T3 sequence (P28335 whole entry): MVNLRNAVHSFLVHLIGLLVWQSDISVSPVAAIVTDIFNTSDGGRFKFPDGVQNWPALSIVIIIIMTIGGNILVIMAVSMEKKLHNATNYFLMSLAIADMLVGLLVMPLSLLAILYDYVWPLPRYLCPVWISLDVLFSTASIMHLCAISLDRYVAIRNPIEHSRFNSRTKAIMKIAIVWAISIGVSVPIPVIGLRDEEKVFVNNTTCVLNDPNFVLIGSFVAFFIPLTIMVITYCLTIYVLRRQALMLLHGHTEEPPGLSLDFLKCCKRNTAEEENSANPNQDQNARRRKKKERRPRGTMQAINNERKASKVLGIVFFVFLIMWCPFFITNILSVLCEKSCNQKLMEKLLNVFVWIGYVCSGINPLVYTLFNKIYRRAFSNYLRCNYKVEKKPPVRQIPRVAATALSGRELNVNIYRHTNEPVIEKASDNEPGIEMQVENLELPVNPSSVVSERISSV

[10] = target: Somatostatin receptor type 2 (Rattus norvegicus, UniProt P30680); experiment: Displacement of [125I]SRIF-14 from rat cortex membrane SST2 receptor
Sequence of Somatostatin receptor type 2 (Rattus norvegicus, UniProt P30680) (P30680 whole entry): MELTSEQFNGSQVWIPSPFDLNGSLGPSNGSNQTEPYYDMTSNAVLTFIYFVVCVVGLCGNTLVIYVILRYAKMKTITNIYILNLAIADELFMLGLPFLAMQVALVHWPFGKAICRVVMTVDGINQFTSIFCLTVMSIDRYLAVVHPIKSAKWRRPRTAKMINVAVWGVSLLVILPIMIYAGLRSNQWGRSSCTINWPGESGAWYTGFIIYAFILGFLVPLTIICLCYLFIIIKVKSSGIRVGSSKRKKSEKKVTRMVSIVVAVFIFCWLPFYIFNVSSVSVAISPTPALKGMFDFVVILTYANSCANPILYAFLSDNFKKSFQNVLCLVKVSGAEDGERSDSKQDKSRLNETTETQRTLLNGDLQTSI

[11] = target: Somatostatin receptor type 2 (Homo sapiens, UniProt P30874); experiment: Binding affinity to human SST2 receptor
Sequence of Somatostatin receptor type 2 (Homo sapiens, UniProt P30874) (P30874 whole entry): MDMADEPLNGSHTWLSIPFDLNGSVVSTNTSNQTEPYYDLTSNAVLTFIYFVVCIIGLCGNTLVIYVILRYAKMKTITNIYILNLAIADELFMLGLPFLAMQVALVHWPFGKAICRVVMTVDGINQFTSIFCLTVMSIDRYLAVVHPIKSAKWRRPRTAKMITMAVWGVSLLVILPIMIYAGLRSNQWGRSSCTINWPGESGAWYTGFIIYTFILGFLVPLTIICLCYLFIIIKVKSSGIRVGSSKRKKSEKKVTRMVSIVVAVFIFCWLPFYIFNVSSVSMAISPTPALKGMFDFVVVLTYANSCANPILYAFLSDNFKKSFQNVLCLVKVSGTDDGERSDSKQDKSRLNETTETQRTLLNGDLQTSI

[12] = Apparent terminal half life in rat plasma at 1 mg/kg, iv; assay type: ADME, organism-based; design: dose 1 mg/kg, route intravenous
Outline: (§3)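 Unlabelled drug dosed intravenously at 1 mg/kg to mice and rats; plasma analysed by LC–MS (LOQ 0.4 ng/ml); apparent terminal half-life computed from plasma levels.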

[13] = Apparent terminal half life in mouse plasma at 1 mg/kg, iv; assay type: ADME, organism-based; design: dose 1 mg/kg, route intravenous; outline: as §3
[14] = Oral bioavailability in rat at 3 mg/kg; assay type: ADME, organism-based; conditions: in vivo
Outline: (§4)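 Unlabelled drug given orally (3 mg/kg) and intravenously (1 mg/kg) to mice and rats; plasma quantified by LC–MS (LOQ 0.4 ng/ml); absolute bioavailability estimated from the two routes.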

[15] = target: Somatostatin receptor type 3 (Mus musculus, UniProt P30935); experiment: Displacement of [125I]SRIF-28 from mouse recombinant SST3 receptor
Sequence of Somatostatin receptor type 3 (Mus musculus, UniProt P30935) (P30935 whole entry): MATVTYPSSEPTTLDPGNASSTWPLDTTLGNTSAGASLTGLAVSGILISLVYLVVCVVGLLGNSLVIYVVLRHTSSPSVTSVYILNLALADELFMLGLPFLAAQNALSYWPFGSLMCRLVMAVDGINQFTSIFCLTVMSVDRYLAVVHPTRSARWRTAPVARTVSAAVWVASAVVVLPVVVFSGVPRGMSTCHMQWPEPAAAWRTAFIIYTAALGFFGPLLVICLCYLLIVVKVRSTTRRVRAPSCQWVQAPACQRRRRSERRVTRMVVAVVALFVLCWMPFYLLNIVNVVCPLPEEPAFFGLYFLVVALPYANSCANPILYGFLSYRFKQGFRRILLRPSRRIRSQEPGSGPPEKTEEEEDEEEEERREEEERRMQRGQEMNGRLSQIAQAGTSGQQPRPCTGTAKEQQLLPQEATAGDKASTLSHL
Outline: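 Radioligand binding on recombinant mouse sst3 receptors with 125I-SRIF28 as tracer; pKD reported, n = 3.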

Homo sapiens [16] = species on record: Homo sapiens; experiment: Selectivity for human SST3 over human SST1
[17] = Inhibition of CYP450; assay type: ADME; outline: as §1
V79 = experiment: Genotoxicity against chinese hamster V79 cells by micronucleus test; assay type: toxicity, cell-based, Cricetulus griseus
[18] = target: Somatostatin receptor type 4 (Homo sapiens, UniProt P31391); experiment: Binding affinity to human SST4 receptor
Sequence of Somatostatin receptor type 4 (P31391 whole entry): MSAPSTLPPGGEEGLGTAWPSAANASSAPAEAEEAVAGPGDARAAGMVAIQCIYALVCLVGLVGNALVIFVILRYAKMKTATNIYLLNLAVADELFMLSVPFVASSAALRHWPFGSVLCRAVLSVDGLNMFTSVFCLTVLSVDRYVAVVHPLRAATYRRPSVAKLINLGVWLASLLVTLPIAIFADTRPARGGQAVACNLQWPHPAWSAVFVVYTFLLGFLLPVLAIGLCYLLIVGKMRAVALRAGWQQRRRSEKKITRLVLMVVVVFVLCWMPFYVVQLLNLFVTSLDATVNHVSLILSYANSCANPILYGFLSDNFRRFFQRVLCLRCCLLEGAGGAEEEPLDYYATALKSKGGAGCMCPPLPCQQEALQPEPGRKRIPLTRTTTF

[19] = target: T1, Somatostatin receptor type 3; experiment: Antagonist activity at human recombinant SST3 receptor expressed in CHO cells assessed as inhibition of SRIF14-induced cAMP accumulation; assay type: functional, cell-based
Outline: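 cAMP-based functional assay with human recombinant sst3 receptors expressed in CHO cells; test agent's antagonism of SRIF-14 response measured, pKB derived; n = 6.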

Homo sapiens [20] = species on record: Homo sapiens; experiment: Selectivity for human SST3 over human SST5
[21] = Ratio of drug level in brain to plasma in rat at 3 mg/kg, po after 1 hr by LC-MS based method; assay type: ADME, organism-based; design: dose 3 mg/kg, route oral; conditions: brain and plasma; outline: as §2
[22] = Oral bioavailability in mouse at 3 mg/kg; assay type: ADME, organism-based; conditions: in vivo; outline: as §4

Sequence of Somatostatin receptor type 1 (Rattus norvegicus, UniProt P28646) (P28646 whole entry): as the sequence (P30872 whole entry) above, with S8P, S11T, P16S, S20G, G25V, G26C, A32S, A45S, T385A, T389S counted along it
Sequence of D(2) dopamine receptor (P14416 whole entry): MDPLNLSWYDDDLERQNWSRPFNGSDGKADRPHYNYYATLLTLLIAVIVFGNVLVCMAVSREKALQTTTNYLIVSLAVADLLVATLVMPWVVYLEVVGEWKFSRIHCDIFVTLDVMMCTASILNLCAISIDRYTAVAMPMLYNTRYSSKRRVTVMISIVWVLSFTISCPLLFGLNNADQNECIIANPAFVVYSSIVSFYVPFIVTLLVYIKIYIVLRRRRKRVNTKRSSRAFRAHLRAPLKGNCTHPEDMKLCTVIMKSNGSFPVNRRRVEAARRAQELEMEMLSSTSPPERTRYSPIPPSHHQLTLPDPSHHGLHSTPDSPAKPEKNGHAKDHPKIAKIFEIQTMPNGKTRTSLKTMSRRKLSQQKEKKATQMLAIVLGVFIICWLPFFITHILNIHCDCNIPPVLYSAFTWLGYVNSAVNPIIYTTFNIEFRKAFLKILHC

COc1ccc(C[C@H](C)CN2C[C@@H]3CCCC[C@@H]3[C@H](C(=O)N3CCN(c4ccc(F)c(F)c4)CC3)C2)cn1.O=C(O)/C=C/C(=O)O
Kd [1]: 589 nM
Kd (D(2) dopamine receptor): 741 nM
Kd [2]: 7.08 nM
Kd [3]: 692 nM
Kd [4]: 1120 nM
Kd [5]: 2040 nM
IC50 (Cytochrome P450 2D6): 6500 nM
Kp at 1 h [6]: 2.4
Ratio (Homo sapiens [7]): 21
Ratio (Homo sapiens [8]): > 150
Kd [9]: 427 nM
Kd [10]: 115 nM
Kd [11]: 4570 nM
half-life [12]: 5.6 h
half-life [13]: 1.5 h
bioavailability [14]: 21%
Kd [15]: 4.9 nM
Ratio (Homo sapiens [16]): > 100
IC50 [17]: > 10000 nM
Activity (V79): Non-toxic
Kd [18]: 148 nM
pKb [19]: 7.88
Ratio (Homo sapiens [20]): > 150
Kp at 1 h [21]: 0.4
bioavailability [22]: 15%
